Sampled rows, rich in hits. Any-hit rate of the full collection: about 1.9%.
STEP inh: inhibitors of human striatal-enriched phosphatase STEP; recombinant STEP, OMFP fluorogenic substrate, fluorescence; P54829; AID 588621; 360,000 tested, 0.25% active; inhibition, % at 20 µM;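 active = inhibition at 20 µM, scaled per plate between control wells, above about 37%, limit read from the data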;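 also: 0% = DMSO with enzyme and substrate and 100% = substrate only without enzyme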
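Material: STEP (striatal-enriched tyrosine phosphatase) enzyme, cell-free | Medium: 50 mM Bis-Tris pH 6.0 with 2.5 mM DTT and 0.005% Tween 20 | Read-out: Percent inhibition scaled to no-enzyme and uninhibited-enzyme controls, plate-pattern corrected | Signal: Fluorescence read at 480 nm ex / 540 nm em | Times: 20 min reaction, room temperature, in the dark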
SUMO HTRF inh: inhibitors of human SUMOylation (UBC9) | P63279 | HTRF SUMOylation assay, SAE1/SAE2 + UBC9, in vitro | inhibition, % at 35 µM | 290,000 tested, 0.36% active | AID 2006; in the data active = inhibition above about 50%, passing the limit was not always enough
LMPTP inh: blocks human LMPTP phosphatase. P24666. recombinant LMPTP-A, OMFP fluorogenic substrate, fluorescence intensity. inhibition, % at 20 µM. 360,000 tested, 0.22% active. AID 651560;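 active = compounds that cut the enzyme signal by at least half of the control window in the single-dose screen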;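 also: plate controls were DMSO wells with enzyme plus substrate for no effect and substrate without enzyme for full effect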
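Assay system: LMPTP-A phosphatase enzyme | Input: 0.625 nM enzyme | Also added: Fluorogenic phosphatase substrate OMFP at 400 µM final | Compound dosing: One test concentration per compound, 20 µM, with 3% DMSO overall | Schedule: 50 min enzyme reaction at room temperature, protected from light | Signal: Fluorescence intensity | Benchmarks: no-enzyme and uninhibited controls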
DNMT1 block: DNMT1 (human) enzyme inhibition. P26358. DNMT1 molecular beacon, Hinp1I cleavage, fluorescence. inhibition (reported as % activation of signal), % at 10 µM. 360,000 tested, 0.83% active; in the data active = inhibition above about 50%
Scp1 inh: inhibitors of human Scp-1 phosphatase; Q9GZU7; inhibition, % at 20 µM; 340,000 tested, 0.88% active; Recombinant Scp1, phosphopeptide, malachite green phosphate absorbance; AID 493091;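 active = inhibition above about 50% at 20 µM, limit read from the data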;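 also: plate controls were DMSO wells with enzyme for no effect and wells lacking enzyme for full effect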
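Material: truncated SCP-1 phosphatase (76-261aa) / Buffer or medium: 50 mM Tris acetate pH 5.5, 0.005% Tween-20, 10 mM MgCl2 / Compound dosing: one concentration, 20 µM, with 1.0% DMSO / Incubation: 45 min room-temperature reaction, 5 min colour, 30 min stabiliser / Detection: colorimetric free-phosphate detection, absorbance 630 nm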
SUMO1 PPI mod: modulators of human SUMO1-mediated protein-protein interactions. P63165. SUMO1 binding to a labelled peptide, TR-FRET, 1 h. inhibition, % at 20 µM. 360,000 tested, 0.33% active. AID 602429; in the data active = inhibition above about 37%
Scp-1 conf: confirmation of human Scp-1 phosphatase inhibitors; 2,500 tested, 61% active; shares compounds with Scp1 inh; recombinant SCP-1 catalytic domain, phosphate release, malachite green absorbance; inhibition, % at 20 µM;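 also: plate controls were DMSO with enzyme for no effect and buffer wells lacking enzyme for full effect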
MG interference: interferes with malachite green readout, flagging false Scp-1 hits; shares compounds with Scp1 inh; Colorimetric interference counterscreen, malachite green absorbance 630 nm; apparent inhibition (interference), % at 20 µM; 2,500 tested, under 10 active; AID 540313;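 also: compounds added after enzyme reaction finished so only phosphate colour detection is probed; plate controls were DMSO wells with completed Scp-1 reaction for no effect and substrate wells lacking enzyme for full effect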
Scp-1 Tm shift: validation of human Scp-1 inhibitors by thermal shift binding; 1,500 tested, 25% active; shares compounds with Scp1 inh; AID 540329; thermal shift relative to vanadate control, % at 40 µM; Recombinant SCP1, Sypro Orange thermal shift Tm;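 active = substances whose mean melting-temperature shift, as a percentage of the reference inhibitor's shift, reaches about 5.3%, limit read from the data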;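 also: 0% = Tm of DMSO wells and 100% = Tm with sodium orthovanadate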
* marks the source's active call; other numbers are inactive results.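 The calls were made as follows, unless noted: active = inhibition of at least 30% at 20 µM; inactive = the rest.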

O=C1CC(=O)N2N=C(c3ccc([N+](=O)[O-])cc3)SC2=N1 was read as STEP inh 3, SUMO HTRF inh -3, LMPTP inh 7, DNMT1 block 24, Scp1 inh 69*, SUMO1 PPI mod 5, Scp-1 conf 68*, MG interference -6 and Scp-1 Tm shift 6.2*.
For CCCCOc1ccc(C(=O)NCCOc2cccc(OC)c2)cc1 the results were STEP inh -2, SUMO HTRF inh 8, LMPTP inh 1, DNMT1 block 3, Scp1 inh -10 and SUMO1 PPI mod 4.
`CCn1c(SCC(=O)N2CCN(C(=O)c3ccco3)CC2)nnc1C(C)C` gave STEP inh -3, SUMO HTRF inh 18, LMPTP inh 0, DNMT1 block 1, Scp1 inh 5 and SUMO1 PPI mod 0.
Screening Cc1ccc(S(=O)(=O)N(CCCO)CC(O)CON=C2c3ccccc3-c3ccccc32)cc1 (stereo not drawn) returned STEP inh 3, SUMO HTRF inh -13, LMPTP inh 4, DNMT1 block -35, Scp1 inh 61*, SUMO1 PPI mod 6, Scp-1 conf 16 and MG interference -10.
C[C@H](CO)N1C[C@H](C)[C@@H](CN(C)S(=O)(=O)c2ccc(F)cc2)Oc2ccc(NC(=O)Nc3ccc4c(c3)OCO4)cc2C1=O was read as STEP inh 1, LMPTP inh 0, DNMT1 block -12, Scp1 inh 53*, SUMO1 PPI mod 11, Scp-1 conf 7 and MG interference -11.
`Oc1ccc(CNc2ccccc2F)c2cccnc12` gave STEP inh 0, SUMO HTRF inh -29, LMPTP inh 3, DNMT1 block 6, Scp1 inh -8 and SUMO1 PPI mod -9.
`Cc1ccc(-n2nnc3c(=O)n(CC(=O)NCc4ccccc4)cnc32)cc1` gave STEP inh 33, SUMO HTRF inh 36, LMPTP inh 28, DNMT1 block 26, Scp1 inh 93*, SUMO1 PPI mod 24, Scp-1 conf 86*, MG interference -2 and Scp-1 Tm shift -10.
Screening O=C(N/N=C/c1sc(=O)n(Cc2ccc(Br)cc2)c1Cl)c1ccco1 returned STEP inh 96*, SUMO HTRF inh 26, LMPTP inh 69*, DNMT1 block 31, Scp1 inh 103*, SUMO1 PPI mod 45*, Scp-1 conf 84*, MG interference -9 and Scp-1 Tm shift 5.3*.
O=C(NCC(=O)N(Cc1cccs1)C(C(=O)NC1CCCCC1)c1ccncc1)c1ccco1 (stereo not drawn) was read as STEP inh 0, SUMO HTRF inh 7, LMPTP inh 0, DNMT1 block -9, Scp1 inh 52*, SUMO1 PPI mod -2, Scp-1 conf -15 and MG interference -19.
Screening COc1ccccc1CNC(=O)C1CCC(CNS(=O)(=O)c2ccc(C)cc2)CC1 (stereo not drawn) returned STEP inh 0, SUMO HTRF inh 1, LMPTP inh 0, DNMT1 block -1, Scp1 inh -2 and SUMO1 PPI mod -2.
`Cc1ccc(-c2nc3c(c(=O)[nH]c(=O)n3Cc3ccccc3)n2Cc2ccccc2)o1` gave STEP inh 5, SUMO HTRF inh 14, LMPTP inh 2, DNMT1 block 6, Scp1 inh -3 and SUMO1 PPI mod -1.
Screening CC1=NNC(=O)C1CCC(=O)N/N=C/c1ccco1 (stereo not drawn) returned STEP inh -4, SUMO HTRF inh 14, LMPTP inh -2, DNMT1 block -3, Scp1 inh -4, SUMO1 PPI mod -4, Scp-1 conf 46*, MG interference -14 and Scp-1 Tm shift -21.
Screening C=C(C)C(=O)Nc1cccc(C2=NOC3(C2)C[C@H](C(N)=O)N(C(=O)/C=C/C)C3)c1 (stereo partly drawn) returned STEP inh 1, SUMO HTRF inh -9, LMPTP inh 1, DNMT1 block 99*, Scp1 inh 66*, SUMO1 PPI mod 60*, Scp-1 conf 57*, MG interference -13 and Scp-1 Tm shift -30.
Screening O=C1NC(=O)/C(=C/c2cccc3ccccc23)S1 returned STEP inh -5, SUMO HTRF inh 12, LMPTP inh -10, DNMT1 block 1, Scp1 inh 6 and SUMO1 PPI mod -13.
Screening Cn1nnnc1SCC1=C(C(=O)O)N2C(=O)C(NC(=O)Cn3nc(C(F)F)cc3C3CC3)C2SC1 (stereo not drawn) returned STEP inh 3, SUMO HTRF inh 7, LMPTP inh 0, DNMT1 block 9, Scp1 inh 56*, SUMO1 PPI mod 2, Scp-1 conf 61*, MG interference -13 and Scp-1 Tm shift 1.
`CN1C(=O)/C(=C/c2ccccc2OCc2ccc(C(=O)O)cc2)NC1=S` gave STEP inh 2, SUMO HTRF inh 5, LMPTP inh 1, DNMT1 block -2, Scp1 inh -2 and SUMO1 PPI mod -8.
Screening COC(=O)c1c(NC(=O)COC(=O)[C@@H](NS(=O)(=O)c2cccc(Cl)c2)C(C)C)sc2c1CCC2 returned STEP inh 0, SUMO HTRF inh -6, LMPTP inh 2, DNMT1 block -8, Scp1 inh -12 and SUMO1 PPI mod -2.
`Cn1c(NC(=O)CCc2ccccc2)cc(=O)n(C)c1=O` gave STEP inh -1, SUMO HTRF inh 5, LMPTP inh -1, DNMT1 block 5, Scp1 inh 7, SUMO1 PPI mod 7, Scp-1 conf -21 and MG interference -16.
`Cc1cc(C(F)F)n2nc(C(=O)Nc3sc4c(c3C(N)=O)CCC4)nc2n1` gave STEP inh 4, SUMO HTRF inh -12, LMPTP inh 12, DNMT1 block 26, Scp1 inh 61*, SUMO1 PPI mod 10, Scp-1 conf 55*, MG interference -12 and Scp-1 Tm shift 4.
For CNC(=S)Nc1ccc(N2CCN(c3ccc(C(F)(F)F)cn3)CC2)nc1 the results were STEP inh 9, SUMO HTRF inh 10, LMPTP inh 1, DNMT1 block 10, Scp1 inh 8 and SUMO1 PPI mod 1.
`CN(C)CCNC(=O)c1ccc2nc([C@@H]3O[C@H](CO)[C@H](O)[C@H](O)[C@H]3O)[nH]c2c1` gave STEP inh -1, LMPTP inh -5, DNMT1 block 0 and SUMO1 PPI mod 3.

Bioassay records as filed in PubChem.
